# High-throughput results deposited in PubChem by several laboratories.
# A selection: hits, their analogues and other compounds. The true share with any hit is near 3.2%.
# SMARCA2 activ: increases SMARCA2 function in MMTV reporter cells; activation, % at 9.1 µM; MG213 cells, MMTV-luciferase reporter, dexamethasone, overnight; 370,000 compounds, 1% hits; in the data active means activation above about 7.8%;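 further: 0% = vehicle wells and 100% = reference activator wells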
# JMJD2C inh: human JMJD2C demethylase inhibition; Q9H3R0; GST-JMJD2C(1-420) H3K9me3 demethylation, DELFIA europium; inhibition, % at 2.35 µM; 330,000 compounds, 0.069% hits; AID 2099;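 active means more than half of a compound's replicate wells show inhibition beyond 50%, single wells judged on their own value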;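 further: signal counts dimethyl H3K9 product captured on neutravidin plate; 0% = median of DMSO wells and 100% = 0.3 times that DMSO median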
# DAX1 inh-1: blocks DAX1 repression of SF-1 activated StAR promoter. HEK293T StAR-luciferase reporter, SF-1/DAX-1 repression relief. inhibition, % at 6.8 µM. 370,000 compounds, 1.1% hits;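 active means inhibition above the mean over all tested compounds plus 3 SD, cut at about 3.6% in these data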;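 further: 0% = DAX-1 cells with DMSO and 100% = cells lacking DAX-1 with DMSO; higher inhibition means more luminescence from relief of DAX-1 repression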
# DAX1 inh-2: inhibitors of human orphan nuclear receptor DAX1 (NR0B1). P51843. HEK293 Gal4-DAX1 luciferase reporter, luminescence. inhibition, % at 6.75 µM. 340,000 compounds, 0.99% hits;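 active means inhibition above the mean over all tested compounds plus 3 SD, cut at about 4.2% in these data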;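 further: 0% = DAX1-transfected cells with DMSO and 100% = empty-vector control cells with DMSO; inhibition shows as a rise in luminescence from relieved DAX1 repression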
# NR2E3 ag-1: activates human photoreceptor nuclear receptor NR2E3; GST-NR2E3/biotin-RetCOR TR-FRET, 1536-well; inhibition of corepressor binding, % at 4.78 µM; Q9Y5X4; 320,000 compounds, 0.12% hits;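 active means percent inhibition above the cutoff of mean plus 3 SD of all tested compounds, set per screening campaign, cut at about 20% in these data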;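 further: 0% = DMSO wells and 100% = biotin wells as full block of FRET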
# Target sequence (Q9Y5X4 whole entry, looked up): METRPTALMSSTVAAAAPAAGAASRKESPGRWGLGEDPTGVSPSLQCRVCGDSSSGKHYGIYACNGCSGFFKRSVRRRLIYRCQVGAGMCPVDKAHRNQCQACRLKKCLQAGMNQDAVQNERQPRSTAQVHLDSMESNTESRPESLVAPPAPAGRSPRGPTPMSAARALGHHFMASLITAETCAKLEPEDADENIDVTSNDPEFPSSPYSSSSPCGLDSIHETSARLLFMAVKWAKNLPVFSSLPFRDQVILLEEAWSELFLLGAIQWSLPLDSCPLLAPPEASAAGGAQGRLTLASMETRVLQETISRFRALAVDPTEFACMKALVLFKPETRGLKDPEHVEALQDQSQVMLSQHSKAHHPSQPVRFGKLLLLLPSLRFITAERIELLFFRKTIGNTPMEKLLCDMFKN
#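 Material: NR2E3–RetCOR corepressor complex | Quantity: 1.35 nM GST-tagged NR2E3 final | Schedule: 5 h at 4 °C | Replication: Singlicate compound wells | Reagent: RetCOR corepressor, biotinylated, 7 nM | Controls: Biotin wells as high control, 0.6% DMSO wells as low control | Signal: TR-FRET, Eu(K)-anti-GST donor, streptavidin-D2 acceptor, ex 340, em 617/671 nm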
# NR2E3 ag-2: activates human NR2E3 receptor; Q9Y5X4; CHO-S Gal4-NCOR/VP16-NR2E3 two-hybrid, luciferase; inhibition of corepressor binding, % at 3.98 µM; 360,000 compounds, 0.35% hits;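 active means inhibition above the mean of all tested compounds plus 3 SD, cut at about 70% in these data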;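 further: 0% = DMSO with NR2E3 transfected cells and 100% = cells lacking NR2E3 construct; higher means lower luciferase signal from less NR2E3 corepressor binding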
# SMARCA2 act conf: SMARCA2 activation, confirmation screen; shares compounds with SMARCA2 activ; MG213 cells, MMTV-luciferase with dexamethasone, luminescence, overnight; MG213 cells expressing E1A, Rb sequestered; DMSO wells 0%, reference activator 100%; activation, % at 9.1 µM; 3,500 compounds, 30% hits;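 active means activation above its plate's cutoff, the mean activation of tested wells plus 3 SD, cut at about 7.9% in these data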
# VP16 Luc act: GAL4-VP16 reporter activation counter-screen. activation, % at 9.1 µM. AID 686939. 3,500 compounds, 41% hits. shares compounds with SMARCA2 activ. HEK293 GAL4-VP16 pG5luc reporter, luciferase luminescence; scaled: DMSO wells 0%, SAHA wells 100%;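 active means activation above the solvent-only control well mean plus 3 SD, averaged across control plates, cut at about 5.2% in these data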
# The depositor's hits bear a star; ? = inconclusive; / = no result given.
SMILES,SMARCA2 activ,JMJD2C inh,DAX1 inh-1,DAX1 inh-2,NR2E3 ag-1,NR2E3 ag-2,SMARCA2 act conf,VP16 Luc act
COc1ccc(NC(=O)N(C)[C@H]2C[C@H]3c4[nH]c5c(-c6cccc(C)c6)cccc5c4CCN3C(=O)[C@H]2[C@H](C)O)cc1,-4.3,/,-1.3,/,/,/,/,/
CN(CCc1ccccc1)C(=O)c1cc2ccccn2n1,8.2*,/,1.0,/,/,/,5.1,6.0*
C=CCn1cnc2c(c1=O)c1nc3ccccc3nc1n2/N=C/c1cccc(OC)c1OC,8.2*,/,-0.7,0.8,0.9,-3.7,-4.0,4.0
CCOC(=O)C1=C(C)c2ccccc2N(C(=O)OC)C1(C)C(=O)OCC (stereo not drawn),8.1*,/,-2.0,-1.7,/,35.1,1.3,-0.7
Cc1ccc(C(=O)N/N=C2\CC3CC=CC23)c(C)c1 (stereo not drawn),8.1*,9.2,-0.4,5.7*,0.5,-20.8,-3.9,-0.4
COc1ccc(/C=N\NC(=O)COc2ccccc2Cl)cc1Cn1nc(C)cc1C,1.1,-49.1,-0.1,0.2,-0.1,43.6,/,/
O=C(CCN1C(=O)NC2(CCCC2)C1=O)Nc1ccc(Sc2ccc(Br)cc2)cc1,3.6,/,-1.9,0.2,/,17.2,/,/
Nc1cc(C2CCCC2)nn1-c1ccccc1,9.0*,-59.2,1.4,0.4,-1.9,-87.4,18.0*,5.0
COC(=O)c1ccc(NC(=S)NC2c3ccccc3CC2O)cc1 (stereo not drawn),8.3*,-5.7,-0.5,/,-2.8,-92.3,3.6,0.0
Oc1cccc(Nc2ncnc3ccccc23)c1,8.1*,-3.0,0.2,0.7,3.2,-4.8,1.2,1.3
Cc1ccc(C(=O)CC(C(=O)O)n2ccc(C)n2)cc1 (stereo not drawn),8.2*,-2.0,-0.4,-0.1,1.1,-0.3,-0.9,-0.4
COC(=O)C1CN(Cc2cn(Cc3ccccc3)nn2)CCS(=O)(=O)N1Cc1ccc(F)cc1 (stereo not drawn),-3.6,/,-1.8,/,/,/,/,/
COc1ccc(C2=Nn3c(nnc3-c3ccccc3C(F)(F)F)SC2)cc1OC1CCOC1 (stereo not drawn),8.4*,-2.7,-0.8,0.1,/,-29.9,16.1*,5.9*
CCOC(=O)c1[nH]c(=O)[nH]c1CSCCO,0.9,-6.9,-0.2,-0.4,4.8,-26.2,/,/
CCOc1ccccc1-c1nc(-c2ccc(C)nc2OC)no1,8.8*,?,2.1,0.8,3.0,-112.7,14.7*,8.0*
CCOC(=O)C1CCN(Cc2nc3ccc([N+](=O)[O-])cc3c(=O)n2-c2ccc(OC)cc2OC)CC1,9.1*,-5.6,-0.1,1.4,-0.1,-23.4,0.0,1.9
CC1(c2ccccc2Cl)NC(=O)N(CC(=O)Nc2cccnc2Cl)C1=O (stereo not drawn),-0.5,4.9,2.5,-0.9,-2.5,-12.8,/,/
CC1CC1C(=O)OCc1cc(=O)n2cc(Br)ccc2n1 (stereo not drawn),3.3,-11.6,1.9,1.5,2.5,-77.9,/,/
Cc1ccc(S(=O)(=O)n2c(C)nc3ccccc32)cc1,-1.4,6.0,-0.2,1.1,1.0,-24.3,/,/
CC(C)Oc1c(N2CCOCC2)c(=O)c1=O,-0.4,3.3,0.5,-1.1,3.5,-20.1,/,/
N[C@H](C(=O)N1CCC[C@@H]1C(=O)N1CCC2CCN(S(=O)(=O)c3ccccc3)CC21)c1ccccc1 (stereo partly drawn),-3.4,/,3.0,/,/,/,/,/
Nc1nc2c(C(=O)N3CCOCC3)nnn2c2ccccc12,11.3*,-6.9,0.7,6.2*,1.6,-56.0,5.6,9.1*
CCCCN1CN2Cc3ccc(C)cc3C2CS1(=O)=O (stereo not drawn),-3.3,/,1.2,/,/,/,/,/
CC(Sc1nc2ccccc2c(=O)n1C)C(=O)Nc1ccc2c(c1)OCCO2 (stereo not drawn),-2.3,-4.3,-3.3,0.0,2.0,-5.2,/,/
CN1CCN(Cc2nc3ccccc3c(=O)n2Cc2nc(-c3ccc([N+](=O)[O-])cc3)cs2)CC1,17.2*,-7.4,-0.4,-1.5,0.6,7.5,43.8*,1.9
